Values after ≈ are worked out from the molar mass of the structure shown. Active and inactive are the calls of the source. The rule behind the calls is not given here.
Assays:
[1] = tested on: Mycobacterium tuberculosis; experiment: Antitubercular activity against Mycobacterium tuberculosis CNCTC My 331/88 (H37Rv) assessed as inhibition of bacterial growth measured after 21 days of incubation by Sulas semisynthetic medium based assay; assay type: functional; settings: 504 h, time 21 day
How it was run: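 Micromethod MIC in Sula's semisynthetic medium. MIC is the lowest concentration inhibiting >99% of the mycobacterial population. Isoniazid was the standard drug.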

Mycobacterium avium [2] = experiment: Antitubercular activity against Mycobacterium avium CNCTC My 330/88 assessed as inhibition of bacterial growth measured after 14 days of incubation by Sulas semisynthetic medium based assay; assay type: functional; settings: CNCTC My 330/88, 336 h, time 14 day
How it was run: (§1)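 M. avium was tested by the micromethod in Sula's semisynthetic medium. Compounds in DMSO at 1000 to 0.5 μmol/L. Incubation at 37 °C, read at 14 and 21 days. MIC is the lowest concentration giving >99% growth inhibition.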

Mycobacterium avium [3] = experiment: Antitubercular activity against Mycobacterium avium CNCTC My 330/88 assessed as inhibition of bacterial growth measured after 21 days of incubation by Sulas semisynthetic medium based assay; assay type: functional; settings: CNCTC My 330/88, 504 h, time 21 day; how it was run: as §1
[4] = tested on: Mycobacterium tuberculosis; experiment: Antimycobacterial activity against MDR clinical isolate Mycobacterium tuberculosis PRAHA 1 assessed as inhibition of mycobacterial growth measured after 14 to 21 days of incubation by Sulas semisynthetic medium based assay; assay type: functional; settings: time 14-21 day
How it was run: (§2)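 Clinical MDR/XDR M. tuberculosis isolates were tested by the Sula's semisynthetic medium micromethod. Compounds in DMSO at 1000 to 0.5 μmol/L, in twofold-type steps. Incubation at 37 °C, read at 14 and 21 days. MIC99 is the lowest concentration inhibiting >99% of growth. Drug resistance or susceptibility of each isolate is to amikacin, clofazimine, gentamicin, ofloxacin, streptomycin and the others listed.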

[5] = tested on: Mycobacterium tuberculosis; experiment: Antimycobacterial activity against MDR clinical isolate Mycobacterium tuberculosis 9449/2007 assessed as inhibition of mycobacterial growth measured after 14 to 21 days of incubation by Sulas semisynthetic medium based assay; assay type: functional; settings: time 14-21 day; how it was run: as §2
[6] = tested on: Mycobacterium tuberculosis; experiment: Antimycobacterial activity against XDR clinical isolate Mycobacterium tuberculosis 9449/2007 assessed as inhibition of mycobacterial growth measured after 14 to 21 days of incubation by Sulas semisynthetic medium based assay; assay type: functional; settings: time 14-21 day; how it was run: as §2
[7] = tested on: Mycobacterium tuberculosis; experiment: Antimycobacterial activity against MDR clinical isolate Mycobacterium tuberculosis 234/2005 assessed as inhibition of mycobacterial growth measured after 14 to 21 days of incubation by Sulas semisynthetic medium based assay; assay type: functional; settings: time 14-21 day; how it was run: as §2
[8] = tested on: Mycobacterium tuberculosis; experiment: Antimycobacterial activity against XDR clinical isolate Mycobacterium tuberculosis 234/2005 assessed as inhibition of mycobacterial growth measured after 14 to 21 days of incubation by Sulas semisynthetic medium based assay; assay type: functional; settings: time 14-21 day; how it was run: as §2
[9] = tested on: Mycobacterium tuberculosis; experiment: Antimycobacterial activity against MDR clinical isolate Mycobacterium tuberculosis 7357/1998 assessed as inhibition of mycobacterial growth measured after 14 to 21 days of incubation by Sulas semisynthetic medium based assay; assay type: functional; settings: time 14-21 day; how it was run: as §2
[10] = tested on: Mycobacterium tuberculosis; experiment: Antimycobacterial activity against XDR clinical isolate Mycobacterium tuberculosis 7357/1998 assessed as inhibition of mycobacterial growth measured after 14 to 21 days of incubation by Sulas semisynthetic medium based assay; assay type: functional; settings: time 14-21 day; how it was run: as §2
[11] = tested on: Mycobacterium tuberculosis; experiment: Antimycobacterial activity against MDR clinical isolate Mycobacterium tuberculosis 8666/2010 assessed as inhibition of mycobacterial growth measured after 14 to 21 days of incubation by Sulas semisynthetic medium based assay; assay type: functional; settings: time 14-21 day; how it was run: as §2
[12] = tested on: Mycobacterium tuberculosis; experiment: Antimycobacterial activity against XDR clinical isolate Mycobacterium tuberculosis 8666/2010 assessed as inhibition of mycobacterial growth measured after 14 to 21 days of incubation by Sulas semisynthetic medium based assay; assay type: functional; settings: time 14-21 day; how it was run: as §2
HepG2 [13] = experiment: Cytotoxicity against human HepG2 cells assessed as cell viability at 50 uM incubated for 72 hrs by MTT spectrophotometric analysis relative to control; assay type: functional; settings: read-out: Activity
How it was run: (§3)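 HepG2 or rat H9c2 cells in DMEM with FBS, seeded at 10,000 cells/well. Treated 24 h later for 72 h, with 0.1% DMSO vehicle and 1% Triton X-100 as controls. MTT added (3 mg/mL solution) for 2 h at 37 °C, then cells lysed in isopropanol/0.1 M HCl/5% Triton X-100. Read at 570 nm minus 690 nm. Viability expressed as % of vehicle; IC50 derived where reached. At least four independent experiments.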

HepG2 [14] = experiment: Cytotoxicity against human HepG2 cells assessed as cell viability incubated for 72 hrs by MTT spectrophotometric analysis; assay type: functional, cell-based; settings: HepG2, 72 h; how it was run: as §3
Staphylococcus aureus [15] = experiment: Antibacterial activity against methicilin-resistant Staphylococcus aureus C1923 assessed as inhibition of bacterial growth incubated for 24 to 48 hrs by microdilution broth method; assay type: functional, organism-based; settings: time 24-48 hrs
How it was run: (§4)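 Clinical isolates, stored at −70 °C, were passaged twice on Mueller-Hinton agar. Broth microdilution in Mueller-Hinton broth, pH 7.4, with twofold serial dilutions. DMSO was at most 1% final. Inoculum 1.5 × 10⁸ CFU/mL suspension. MIC is 95% growth inhibition, read after 24 and 48 h at 36 °C.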

Klebsiella pneumoniae [16] = experiment: Antibacterial activity against ESBL negative Klebsiella pneumoniae C1950 assessed as inhibition of bacterial growth incubated for 24 to 48 hrs by microdilution broth method; assay type: functional, organism-based; settings: time 24-48 hrs
How it was run: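 Clinical isolates kept at –70 °C and subcultured twice on Mueller-Hinton agar, using the second subculture. Broth microdilution in Mueller-Hinton broth at pH 7.4 with two-fold serial compound dilutions and DMSO ≤1% final. Inoculum was 10 μL of a 1.5 × 10⁸ CFU/mL suspension. Incubated at 36 °C ± 1 °C and read at 24 h and 48 h. MIC taken as 95% growth inhibition.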

Pseudomonas aeruginosa [17] = experiment: Antibacterial activity against multidrug-resistant Pseudomonas aeruginosa A1245 assessed as inhibition of bacterial growth incubated for 24 to 48 hrs by microdilution broth method; assay type: functional, organism-based; settings: time 24-48 hrs; how it was run: as §4
[18] = Aqueous solubility of compound incubated for 20 mins by UV-Visible spectrophotometric analysis; assay type: physicochemical; settings: buffer
How it was run: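 Solubility in ultrapure water containing 5% DMSO. Absorbance taken at each compound's λmax and compared with a six-point calibration made by serial dilution of a 50 μM standard, fitted by linear regression. Over-saturated solutions were sonicated at 37 °C for 10 min and centrifuged at 8000 RPM for 10 min. Supernatant absorbance was read, after dilution with 5% DMSO/water if above the calibration range.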

[19] = Half life in human liver microsomes at 3 uM incubated for 5 to 45 min in presence of NADPH by LC-MS analysis; assay type: ADME, Microsome; settings: time 5-45 min
Staphylococcus aureus [20] = experiment: Antibacterial activity against Staphylococcus aureus C1947 assessed as inhibition of bacterial growth at 125 uM incubated for 24 to 48 hrs by microdilution broth method; assay type: functional, organism-based; settings: time 24-48 hrs
Staphylococcus aureus [21] = experiment: Antibacterial activity against methicilin-resistant Staphylococcus aureus C1923 assessed as inhibition of bacterial growth at 125 uM incubated for 24 to 48 hrs by microdilution broth method; assay type: functional, organism-based; settings: time 24-48 hrs
Enterococcus faecium = experiment: Antibacterial activity against vancomycin-resistant Enterococcus faecium assessed as inhibition of bacterial growth at 125 uM incubated for 24 to 48 hrs by microdilution broth method; assay type: functional, organism-based; settings: time 24-48 hrs
Klebsiella pneumoniae [22] = experiment: Antibacterial activity against ESBL negative Klebsiella pneumoniae C1950 assessed as inhibition of bacterial growth at 125 uM incubated for 24 to 48 hrs by microdilution broth method; assay type: functional, organism-based; settings: time 24-48 hrs
Pseudomonas aeruginosa [23] = experiment: Antibacterial activity against multidrug-resistant Pseudomonas aeruginosa A1245 assessed as inhibition of bacterial growth at 125 uM incubated for 24 to 48 hrs by microdilution broth method; assay type: functional, organism-based; settings: time 24-48 hrs

| SMILES | MIC99 [1] | MIC99 (Mycobacterium avium [2]) | MIC99 (Mycobacterium avium [3]) | MIC99 [4] | MIC99 [5] | MIC99 [6] | MIC99 [7] | MIC99 [8] | MIC99 [9] | MIC99 [10] | MIC99 [11] | MIC99 [12] | viability at 50 µM (HepG2 [13]) | IC50 (HepG2 [14]) | Activity (Staphylococcus aureus [15]) | Activity (Klebsiella pneumoniae [16]) | Activity (Pseudomonas aeruginosa [17]) | solubility at 20 min [18] | half-life at 3 µM [19] | other results |
| --- | --- | --- | --- | --- | --- | --- | --- | --- | --- | --- | --- | --- | --- | --- | --- | --- | --- | --- | --- | --- |
| COc1nc(N2CCOCC2)nc2ncn(Cc3ccc4ccccc4c3)c12 | 4 µM (≈ 1.5 µg/mL) | 250 µM (≈ 93.9 µg/mL) | 500 µM (≈ 188 µg/mL) | 16 µM (≈ 6.01 µg/mL) | 8 µM (≈ 3 µg/mL) | 16 µM (≈ 6.01 µg/mL) | 16 µM (≈ 6.01 µg/mL) | 16 µM (≈ 6.01 µg/mL) | 16 µM (≈ 6.01 µg/mL) | 16 µM (≈ 6.01 µg/mL) | 8 µM (≈ 3 µg/mL) | 8 µM (≈ 3 µg/mL) | 66.4% | > 50 µM | inactive | inactive | inactive | – | – | – |
| O=c1[nH]c(N2CCSCC2)nc2ncn(Cc3ccc4ccccc4c3)c12 | 4 µM (≈ 1.51 µg/mL) | > 500 µM | > 500 µM | 16 µM (≈ 6.04 µg/mL) | 8 µM (≈ 3.02 µg/mL) | 16 µM (≈ 6.04 µg/mL) | 16 µM (≈ 6.04 µg/mL) | 16 µM (≈ 6.04 µg/mL) | 16 µM (≈ 6.04 µg/mL) | 16 µM (≈ 6.04 µg/mL) | 8 µM (≈ 3.02 µg/mL) | 8 µM (≈ 3.02 µg/mL) | 72.9% | > 50 µM | inactive | inactive | inactive | 9.3 µM (≈ 3.51 µg/mL) | 10.9 min | – |
| c1ccc2cc(Cn3cnc4nc(N5CCOCC5)nc(NC5CCC5)c43)ccc2c1 | 4 µM (≈ 1.66 µg/mL) | 250 µM (≈ 104 µg/mL) | 500 µM (≈ 207 µg/mL) | 4 µM (≈ 1.66 µg/mL) | 4 µM (≈ 1.66 µg/mL) | 8 µM (≈ 3.32 µg/mL) | 4 µM (≈ 1.66 µg/mL) | 8 µM (≈ 3.32 µg/mL) | 4 µM (≈ 1.66 µg/mL) | 8 µM (≈ 3.32 µg/mL) | 4 µM (≈ 1.66 µg/mL) | 8 µM (≈ 3.32 µg/mL) | – | – | Active | inactive | inactive | 159 µM (≈ 65.9 µg/mL) | 37.9 min | – |
| CCOc1nc(N2CCOCC2)nc2ncn(Cc3ccc4ccccc4c3)c12 | 2 µM (≈ 0.779 µg/mL) | > 500 µM | > 500 µM | – | 2 µM (≈ 0.779 µg/mL) | 4 µM (≈ 1.56 µg/mL) | – | – | – | – | 2 µM (≈ 0.779 µg/mL) | 2 µM (≈ 0.779 µg/mL) | 23.5% | 33.1 µM | inactive | inactive | inactive | 81.3 µM (≈ 31.7 µg/mL) | 56.8 min | Activity (Staphylococcus aureus [20]): inactive; Activity (Staphylococcus aureus [21]): inactive; Activity (Enterococcus faecium): inactive; Activity (Klebsiella pneumoniae [22]): inactive; Activity (Pseudomonas aeruginosa [23]): inactive |
